Common to all, as to assay type: functional
Test [1] relates to Staphylococcus aureus. The experiment in a line: AUBKC (0 to 24 hrs) in methicillin-resistant Staphylococcus aureus 33829 infected in in vitro pharmacokinetic model at 750 mg, iv every 8 hrs using 10^6 CFU/ml inoculum. An outline of the steps:
(§1)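 Single-compartment dilutional in vitro PK model at 37°C in 10% Mueller-Hinton broth, stirred, flow 132 ml/h. […] Inoculum 10^6 CFU/ml added 45 min before dosing, or 10^8 CFU/ml run overnight. Viable counts with β-lactamase neutralisation. AUBKC by log-linear trapezoidal rule, at least triplicate.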

The test system of test [2] is Staphylococcus aureus. The experiment in a line: AUBKC (0 to 48 hrs) in methicillin-sensitive Staphylococcus aureus 5956 infected in in vitro pharmacokinetic model at 1500 mg, iv every 8 hrs using 10^6 CFU/ml inoculum. An outline of the steps:
as §1

The subject of test [3] is Staphylococcus aureus. Briefly: AUBKC (0 to 48 hrs) in methicillin-resistant Staphylococcus aureus 33921 infected in in vitro pharmacokinetic model at 1500 mg, iv every 8 hrs using 10^6 CFU/ml inoculum. An outline of the steps:
as §1

For test [4], the system named is Staphylococcus aureus. The experiment in a line: AUBKC (0 to 48 hrs) in methicillin-resistant Staphylococcus aureus 33829 infected in in vitro pharmacokinetic model at 1500 mg, iv every 8 hrs using 10^6 CFU/ml inoculum. An outline of the steps: as §1
In test [5] the test system is Staphylococcus aureus. Briefly: Antibacterial activity against methicillin-resistant Staphylococcus aureus 33827 infected in in vitro pharmacokinetic model assessed as reduction in viable count at 750 mg, iv every 8 hrs measured after 12 hrs using 10^8 CFU/ml inoculum. An outline of the steps:
(§2)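 Single-compartment dilutional in vitro PK model, 10% Mueller-Hinton broth, 37°C, stirred, dilution 132 ml/h. […] Inoculum 10^6 CFU/ml (added 45 min pre-dose) or 10^8 CFU/ml (run overnight). Viable counts by spiral plating, beta-lactamase neutralization, detection limit 10^2 CFU/ml. At least triplicate.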

The test system of test [6] is Staphylococcus aureus. The experiment in a line: Antibacterial activity against methicillin-resistant Staphylococcus aureus 33921 by 10% MH broth method. An outline of the steps: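 MIC by CLSI broth dilution, or by broth dilution in 10% Mueller-Hinton broth at nondoubling dilutions.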
Test [7] deals with Staphylococcus aureus. Briefly: Antibacterial activity against methicillin-resistant Staphylococcus aureus 33815 infected in in vitro pharmacokinetic model assessed as time required to 99.9% killing at 750 mg, iv every 8 hrs using 10^8 CFU/ml inoculum. An outline of the steps:
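T99 and T99.9 were taken as the times for the count to fall 99% or 99.9% from time 0, using serial viable counts over 48 h. Inoculum was 10^8 CFU/ml, grown overnight in the model before dosing.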

The subject of test [8] is Staphylococcus aureus. The experiment in a line: AUBKC (0 to 24 hrs) in methicillin-resistant Staphylococcus aureus 33922 infected in in vitro pharmacokinetic model at 1500 mg, iv every 8 hrs using 10^8 CFU/ml inoculum. An outline of the steps:
as §1

For test [9], the system named is Staphylococcus aureus. Briefly: AUBKC (0 to 24 hrs) in methicillin-resistant Staphylococcus aureus 33827 infected in in vitro pharmacokinetic model at 1500 mg, iv every 8 hrs using 10^8 CFU/ml inoculum. An outline of the steps: as §1
Test [10] deals with Staphylococcus aureus. The experiment in a line: Antibacterial activity against methicillin-resistant Staphylococcus aureus 33820 in in vitro pharmacokinetic model assessed as viable count at 4 times of MIC. An outline of the steps: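 Population analysis before drug exposure (time 0). Model samples were plated on nutrient agar without drug and with tomopenem at 2×, 4× and 6× MIC (10% MHB MIC), and growth was recorded as log CFU/ml. Detection limit 2 log10.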

The subject of test [11] is Staphylococcus aureus. The experiment in a line: Antibacterial activity against methicillin-resistant Staphylococcus aureus 33921 infected in in vitro pharmacokinetic model assessed as reduction in viable count at 750 mg, iv every 8 hrs measured after 12 hrs using 10^6 CFU/ml inoculum. An outline of the steps: as §2
The subject of test [12] is Staphylococcus aureus. Briefly: Antibacterial activity against methicillin-resistant Staphylococcus aureus 33820 infected in in vitro pharmacokinetic model assessed as reduction in viable count at 750 mg, iv every 8 hrs measured after 24 hrs using 10^6 CFU/ml inoculum. An outline of the steps:
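Single-compartment dilutional in vitro PK model, 37°C, stirred, in 10% Mueller-Hinton broth. […] Inoculum 10^6 CFU/ml from a 24-h plate culture was added 45 min before dosing. Viable counts by spiral plating on nutrient agar with β-lactamase neutralization. Log change was taken from time 0; detection limit 10^2 CFU/ml; at least triplicate.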

Test [13] deals with Staphylococcus aureus. Briefly: T>MIC for 1-log drop in count in methicillin-resistant Staphylococcus aureus 33815 in in vitro pharmacokinetic model after 24 hrs using 10^6 CFU/ml inoculum.
The test system of test [14] is Staphylococcus aureus. The experiment in a line: T>MIC for 3-log drop in count in methicillin-resistant Staphylococcus aureus 33820 in in vitro pharmacokinetic model after 24 hrs using 10^6 CFU/ml inoculum.
Test [15] has as its system Staphylococcus aureus. Briefly: T>MIC for 3-log drop in count in methicillin-resistant Staphylococcus aureus 33815 in in vitro pharmacokinetic model after 24 hrs using 10^8 CFU/ml inoculum.
Test [16] relates to Staphylococcus aureus. The experiment in a line: T>MIC for 4-log drop in count in methicillin-resistant Staphylococcus aureus 33922 in in vitro pharmacokinetic model after 24 hrs using 10^8 CFU/ml inoculum.
The subject of test [17] is Staphylococcus aureus. Briefly: Antibacterial activity against methicillin-resistant Staphylococcus aureus 33827 infected in in vitro pharmacokinetic model assessed as reduction in viable count at 1500 mg, iv every 8 hrs measured after 36 hrs using 10^6 CFU/ml inoculum. An outline of the steps:
as §2

The subject of test [18] is Staphylococcus aureus. The experiment in a line: Antibacterial activity against methicillin-resistant Staphylococcus aureus 33829 infected in in vitro pharmacokinetic model assessed as reduction in viable count at 1500 mg, iv every 8 hrs measured after 36 hrs using 10^6 CFU/ml inoculum. An outline of the steps: as §2

Experimental findings from ChEMBL document CHEMBL1255300, “Pharmacodynamics of the antibacterial effect and emergence of resistance to tomopenem, formerly RO4908463/CS-023, in an in vitro pharmacokinetic model of Staphylococcus aureus infection” (Antimicrob Agents Chemother, 2008) are described below.

Converted amounts (≈) assume the structure as drawn. Bounds are passed on as bounds.

Usually MIC stands for the smallest concentration in the dilution series that meets the test's criterion for growth inhibition. For the compound `C[C@@H](O)[C@H]1C(=O)N2C(C(=O)O)=C(S[C@H]3C[C@@H](C(=O)N4CC[C@H](NC(=O)CNC(=N)N)C4)N(C)C3)[C@H](C)[C@H]12` [TOMOPENEM], the AUBC was found to be 25 log10CFU/ml.hr in the test with Staphylococcus aureus [1]; 22.7 log10CFU/ml.hr with Staphylococcus aureus [2]; 38.1 log10CFU/ml.hr with Staphylococcus aureus [3]; 37.4 log10CFU/ml.hr in the test on Staphylococcus aureus [4]; 100.1 log10CFU/ml.hr with Staphylococcus aureus [8]; 84.4 log10CFU/ml.hr in the test with Staphylococcus aureus [9]. For the same compound, the log10CFU/ml in the test with Staphylococcus aureus [5] was 3.8; in the test with Staphylococcus aureus [10], less than 2; with Staphylococcus aureus [11], 3.6; with Staphylococcus aureus [12] it was 4.2; in the test on Staphylococcus aureus [17] it was 4; in the test on Staphylococcus aureus [18], 4. Further, the MIC with Staphylococcus aureus [6] came out at 0.06 µg/mL (≈ 0.112 µM). Also, in the test on Staphylococcus aureus [7], the Time came to 24 h. Also, the “fT>MIC” value in the test with Staphylococcus aureus [13] turned out to be 8.6%; in the test on Staphylococcus aureus [14], 20.4%; in the test on Staphylococcus aureus [15] it was 3.3%; in the test on Staphylococcus aureus [16], 15%.
